Results reported in ChEMBL document CHEMBL2157949 (J Med Chem, 2012).
pIC50: −log10 of the molar value.

Legend:
R2 [1] = test: Growth inhibition of Chinese hamster R2 cells deficient in reduced folate carrier and human folate receptor alpha incubated for 96 hrs by CellTiter-blue cell viability assay; format: cell-based, Cricetulus griseus; details: R2, 96 h
R2 [2] = test: Growth inhibition of Chinese hamster R2 cells expressing human PCFT incubated for 96 hrs by CellTiter-blue cell viability assay; format: functional, cell-based, Cricetulus griseus; details: R2, 96 h
How it was run: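 R2/hPCFT4 CHO cells maintained beforehand in folate-free RPMI 1640 with dialyzed FBS, 25 nM LCV and G418. Assay: ~2500–5000 cells/well in folate-free RPMI 1640 (pH 7.2) with 25 nM LCV, 10% dialyzed FBS, antibiotics and L-glutamine, over a range of drug concentrations.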

[3] = Growth inhibition of Chinese hamster PC43-10 cells expressing reduced folate carrier incubated for 96 hrs by CellTiter-blue cell viability assay; format: functional, cell-based; details: Cricetulus griseus, PC43-10, 96 h
KB [4] = test: Growth inhibition of human KB cells endogenously expressing RFC/FRalpha/PCFT in presence of folic acid incubated for 96 hrs by CellTiter-blue cell viability assay; format: functional, cell-based
KB [5] = test: Growth inhibition of human KB cells endogenously expressing RFC/FRalpha/PCFT incubated for 96 hrs by CellTiter-blue cell viability assay; format: functional, cell-based
[6] = Growth inhibition of Chinese hamster RT16 cells expressing human folate receptor alpha incubated for 96 hrs in presence of folic acid by CellTiter-blue cell viability assay; format: functional, cell-based; details: Cricetulus griseus, RT16, 96 h
[7] = Growth inhibition of Chinese hamster RT16 cells expressing human folate receptor alpha incubated for 96 hrs by CellTiter-blue cell viability assay; format: functional, cell-based; details: Cricetulus griseus, RT16, 96 h
R2 [8] = test: Growth inhibition of Chinese hamster R2 cells expressing empty vector control incubated for 96 hrs by CellTiter-blue cell viability assay; details: Cricetulus griseus, R2, 96 h
IGROV-1 [9] = test: Growth inhibition of human IGROV1 cells endogenously expressing RFC/FRalpha/PCFT in presence of folic acid incubated for 96 hrs by CellTiter-blue cell viability assay; format: functional, cell-based; details: IGROV-1, 96 h
IGROV-1 [10] = test: Growth inhibition of human IGROV1 cells endogenously expressing RFC/FRalpha/PCFT incubated for 96 hrs by CellTiter-blue cell viability assay; format: functional, cell-based; details: IGROV-1, 96 h

| pIC50 (KB [4]) | pIC50 (KB [5]) | Compound | pIC50 (R2 [1]) | pIC50 (R2 [2]) | pIC50 [3] | pIC50 [6] | pIC50 [7] | pIC50 (R2 [8]) | pIC50 (IGROV-1 [9]) | pIC50 (IGROV-1 [10]) |
| --- | --- | --- | --- | --- | --- | --- | --- | --- | --- | --- |
| < 6.00 | 6.57 | Nc1nc2[nH]c(CCCCc3ccsc3C(=O)N[C@@H](CCC(=O)O)C(=O)O)cc2c(=O)[nH]1 | < 6.00 | < 6.00 | < 6.00 | < 6.00 | < 6.00 | < 6.00 | – | – |
| < 6.00 | < 6.00 | Nc1nc2[nH]c(CCC#Cc3sccc3C(=O)N[C@@H](CCC(=O)O)C(=O)O)cc2c(=O)[nH]1 | < 6.00 | < 6.00 | < 6.00 | < 6.00 | < 6.00 | < 6.00 | – | – |
| < 6.00 | 6.77 | Nc1nc2[nH]c(CCCCc3sccc3C(=O)N[C@@H](CCC(=O)O)C(=O)O)cc2c(=O)[nH]1 | < 6.00 | < 6.00 | < 6.00 | < 6.00 | < 6.00 | < 6.00 | – | – |
| < 6.00 | < 6.00 | Nc1nc2[nH]c(CCC#Cc3ccsc3C(=O)N[C@@H](CCC(=O)O)C(=O)O)cc2c(=O)[nH]1 | < 6.00 | < 6.00 | < 6.00 | < 6.00 | < 6.00 | < 6.00 | – | – |
| < 6.00 | < 6.00 | Nc1nc2[nH]c(CCC#Cc3csc(C(=O)N[C@@H](CCC(=O)O)C(=O)O)c3)cc2c(=O)[nH]1 | < 6.00 | < 6.00 | < 6.00 | < 6.00 | 7.87 | < 6.00 | < 6.00 | < 6.00 |

| Compound | pIC50 (KB [4]) | pIC50 (KB [5]) | pIC50 (R2 [1]) | pIC50 (R2 [2]) | pIC50 [3] | pIC50 [6] | pIC50 [7] | pIC50 (R2 [8]) | pIC50 (IGROV-1 [9]) | pIC50 (IGROV-1 [10]) |
| --- | --- | --- | --- | --- | --- | --- | --- | --- | --- | --- |
| Nc1nc2[nH]c(CCCc3ccc(C(=O)N[C@@H](CCC(=O)O)C(=O)O)s3)cc2c(=O)[nH]1 | < 6.00 | – | – | – | 7.00 | < 6.00 | – | 6.54 | < 6.00 | – |
